In ChEMBL document CHEMBL1147441, “A new series of potent oxindole inhibitors of CDK2” (Bioorg Med Chem Lett, 2004):

Key:
[1] = test system: SW480; test: In vitro inhibition of SW480 (human colon cancer) cell proliferation.; type: functional, cell-based
Outline: (§1)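 MTT-based proliferation assay run on tumour cells. IC50 values were taken from a single experiment.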

[2] = target: Cyclin-dependent kinase 2/cyclin E (Homo sapiens, UniProt P24941); test: In vitro inhibition of recombinant Cyclin Dependent Kinase-2/Cyclin E.; type: protein-complex assay
[3] = test system: MDA-MB-435; test: In vitro inhibition of MDA MB 435 (human breast cancer) cell proliferation.; type: functional, cell-based; outline: as §1

`COc1cc[nH]c1/C=C1\C(=O)Nc2ccc(F)c(C#C[C@@H]3C[C@@H](O)CN3)c21` showed an IC50 [1] of 44 nM, an IC50 [2] of 4 nM and an IC50 [3] of 63 nM.
`CN[C@H](C#Cc1c(F)ccc2c1/C(=C/c1[nH]ccc1OC)C(=O)N2)[C@@H](C)O` was tested, and the IC50 [1] was 140 nM, the IC50 [2] was 7 nM and the IC50 [3] was 358 nM.
For `COc1cc[nH]c1/C=C1\C(=O)Nc2ccc(F)c(C#CC(O)CN)c21` (configuration not stated), the IC50 [1] was 110 nM, the IC50 [2] was 4 nM and the IC50 [3] was 130 nM.
Work on `COc1cc[nH]c1/C=C1\C(=O)Nc2ccc(F)c(C#CC3(O)CCOCC3)c21` yielded an IC50 [1] of 290 nM, an IC50 [2] of 4 nM and an IC50 [3] of 600 nM.
For `COc1cc[nH]c1/C=C1\C(=O)Nc2ccc(F)c(C#C[C@@H]3CCCN3)c21`, the IC50 [1] was 40 nM, the IC50 [2] was 2 nM and the IC50 [3] was 31 nM.
Compound `COc1cc[nH]c1/C=C1\C(=O)Nc2ccc(F)c(C#C[C@H](CO)NCCO)c21` has an IC50 [1] of 967 nM, an IC50 [2] of 95 nM and an IC50 [3] of 1270 nM.
`COc1cc[nH]c1/C=C1\C(=O)Nc2ccc(F)c(C#C[C@@H](C)O)c21` was tested, and the IC50 [1] was 130 nM, the IC50 [2] was 21 nM and the IC50 [3] was 110 nM.
`COc1cc[nH]c1/C=C1\C(=O)Nc2ccc(F)c(C#C[C@@H](N)CO)c21` was tested, and the IC50 [1] was 205 nM, the IC50 [2] was 5 nM and the IC50 [3] was 300 nM.
With `COc1cc[nH]c1/C=C1\C(=O)Nc2ccc(F)c(C#C[C@@H](N)[C@@H](C)O)c21` the IC50 [1] was 210 nM, the IC50 [2] was 9 nM and the IC50 [3] was 300 nM.
`COc1cc[nH]c1/C=C1\C(=O)Nc2ccc(F)c(C#C[C@@H](O)[C@@H](N)[C@@H](C)O)c21` showed an IC50 [1] of 140 nM and an IC50 [3] of 400 nM.
Work on `COc1cc[nH]c1/C=C1\C(=O)Nc2ccc(F)c(C#C[C@@H](NS(C)(=O)=O)[C@@H](C)O)c21` yielded an IC50 [1] of 1180 nM, an IC50 [2] of 45 nM and an IC50 [3] of 2620 nM.
